Assay outcomes: PubChem, several laboratories
HePTP inhibitor – inhibitors of human HePTP phosphatase | recombinant HePTP phosphatase activity, OD absorbance | inhibition, % at 20 µM | 0.64% of 110,000 active | AID 521; in the data active means inhibition above about 50%;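 further: plate controls were vehicle for no effect and reference inhibitor for full effect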
FXIIa mix inh – inhibitors of human coagulation factor XIIa, pooled mixtures. inhibition, % at 5 µM. purified FXIIa, fluorogenic substrate. P00748. 0.2% of 62,000 active;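 further: 0% = enzyme without compound and 100% = no enzyme blank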
Target sequence (P00748 20-372 limits assumed): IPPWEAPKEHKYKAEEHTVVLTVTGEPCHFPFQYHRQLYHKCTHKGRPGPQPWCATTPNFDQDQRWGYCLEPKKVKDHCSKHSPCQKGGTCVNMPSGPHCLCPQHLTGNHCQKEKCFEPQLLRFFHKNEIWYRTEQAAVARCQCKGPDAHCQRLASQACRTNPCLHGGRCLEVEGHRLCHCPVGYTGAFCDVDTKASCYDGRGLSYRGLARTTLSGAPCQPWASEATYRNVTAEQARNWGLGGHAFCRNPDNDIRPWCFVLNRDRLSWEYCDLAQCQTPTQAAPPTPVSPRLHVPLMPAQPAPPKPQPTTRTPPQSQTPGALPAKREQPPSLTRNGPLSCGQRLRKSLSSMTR
Target sequence (P00748 373-615 limits assumed): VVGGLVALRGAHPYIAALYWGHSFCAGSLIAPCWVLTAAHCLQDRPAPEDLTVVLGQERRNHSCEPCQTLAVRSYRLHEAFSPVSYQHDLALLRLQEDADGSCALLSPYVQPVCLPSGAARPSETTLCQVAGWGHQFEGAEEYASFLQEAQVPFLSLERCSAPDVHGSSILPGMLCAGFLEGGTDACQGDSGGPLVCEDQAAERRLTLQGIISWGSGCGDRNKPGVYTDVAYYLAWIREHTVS
AP complement – orthogonal test for alternative complement pathway inhibitors. Human serum alternative complement pathway, LPS-coated ELISA, C3 deposition; tested in compound mixtures. inhibition, % at 5 µM. 0.08% of 62,000 active. AID 1235;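 active means inhibition above 30% in each of the two pooled mixtures holding the compound, so the lower value exceeds 30%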;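 further: 0% = serum in Mg-EGTA without compound and 100% = EDTA serum blank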
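Test system: human serum alternative complement pathway, C3 deposition on LPS-coated wells; also added: Plate-bound LPS; doses: 5 µM per compound in ten-compound mixtures; schedule: 1 h at 37 °C; detection: Anti-C3 ELISA, OD 450 nm; evaluation: percent inhibition of C3 deposition onto LPS; repeats: two pool placements per compound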
BAP1 block – inhibitors of human BAP1 deubiquitinase; Q92560; recombinant BAP1, Ub-AMC hydrolysis fluorescence kinetic; stronger effect = lower value; calls only at 20 µM; 0.48% of 72,000 active; AID 436;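 active means activity remaining at or below 50% of control, provided the compound also passes the data quality filters; inactive means the rest, including low values that fail the filters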;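 further: 100% = DMSO wells rate and 0% = substrate alone blank rate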
FXIa mix inh – factor XIa (human) inhibition, mixture screen | P03951 | purified FXIa, fluorogenic substrate, pooled mixtures | inhibition, % at 5 µM | 0.19% of 62,000 active | AID 680;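 further: each value is inhibition by a whole ten-compound pool holding the compound; 0% = enzyme with no mixture and 100% = wells lacking enzyme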
* marks the source's active call; other numbers are inactive results; ! = a repeat was not active. A selection: hits, their analogues and other compounds. The true share with any hit is near 1%. Unless noted, no stated cut-off is given here; in the data, active means inhibition above about 20% (passing the limit was not always enough); inactive means the rest.

Results for CCCNC(=O)c1noc2c1CCc1ccccc1-2 ?
HePTP inhibitor: 3; FXIIa mix inh: 1; AP complement: 20; BAP1 block: inactive; FXIa mix inh: 10

How did CC(C)(C)C1(C)OC(O)(C(Cl)(Cl)Cl)CC1=O (stereo unspecified) do in these assays?
HePTP inhibitor: 103*

How did CCOC(=O)c1c(NC(=O)c2ccncc2)sc2c1CC(C)(C)OC2 do in these assays?
HePTP inhibitor: 6

Results for O=C(O)c1ccccc1SC1CC(=O)N(c2ccc([N+](=O)[O-])cc2)C1=O (stereo unspecified) ?
HePTP inhibitor: -8

Results for Cc1ccc(C23CC4CC(CC(C(=O)Nc5ccc(F)cc5F)(C4)C2)C3)cc1 ?
HePTP inhibitor: 72*

Results for O=C1NC(=S)N(c2ccc(Cl)cc2)C(=O)/C1=C\c1ccc(-c2cccc(C(=O)O)c2)o1 ?
HePTP inhibitor: 78*

What do the screens show for `Nc1c(S(=O)(=O)O)cc(Nc2ccc(Nc3nc(Cl)nc(Nc4ccc(S(=O)(=O)O)cc4)n3)c(S(=O)(=O)O)c2)c2c1C(=O)c1ccccc1C2=O`?
BAP1 block: active

How did COc1cc(C)nc(N2CCCC(C(=O)Nc3cccc(Cl)c3C)C2)n1 (stereo unspecified) do in these assays?
HePTP inhibitor: 3; FXIIa mix inh: 4; AP complement: 4; FXIa mix inh: 21*

What do the screens show for `Fc1ccccc1C=NN1CCN(Cc2ccccc2)CC1`?
HePTP inhibitor: -7

What do the screens show for `CC(=O)c1c(C)nc2ccccn12`?
HePTP inhibitor: 1; FXIIa mix inh: 3; AP complement: -5; BAP1 block: inactive; FXIa mix inh: 0

What do the screens show for `CC(=O)Nc1ccc(NC(=S)NC(NC(=O)c2cccc([N+](=O)[O-])c2)C(Cl)(Cl)Cl)cc1` (stereo unspecified)?
HePTP inhibitor: 10

What do the screens show for `Cc1c(/C=C/c2nc3ccccc3c(=O)n2-c2ccc([N+](=O)[O-])cc2)c2ccccc2n1C`?
HePTP inhibitor: 81*

Results for Nc1ccc(Cl)c2c1C(=O)c1ccccc1C2=O ?
BAP1 block: inactive

How did O=C1NC(=S)S/C1=C\c1ccccc1[N+](=O)[O-] do in these assays?
HePTP inhibitor: 93*

How did COC(=O)c1cc(Br)c(=O)n(-c2ccc(C(C)=O)cc2)c1 do in these assays?
HePTP inhibitor: 5; FXIIa mix inh: 21*; AP complement: 9; BAP1 block: inactive; FXIa mix inh: 1

What do the screens show for `CC(=O)NS(=O)(=O)c1ccc(NC(=O)c2cccc(C)c2)cc1`?
HePTP inhibitor: -2

How did NC(=O)c1cccc(N=Cc2cc([N+](=O)[O-])ccc2O)c1 do in these assays?
HePTP inhibitor: 6

How did Cc1cc(-c2ccccc2)c2nncn2n1 do in these assays?
HePTP inhibitor: 78*!; FXIIa mix inh: -1; AP complement: 7; BAP1 block: inactive; FXIa mix inh: -3

How did C=CCN1C(=O)/C(=C/c2ccco2)SC1=S do in these assays?
HePTP inhibitor: 31

How did Cc1cc(Br)ccc1N1C(=O)/C(=C/C=C/c2ccccc2)C(=O)NC1=S do in these assays?
HePTP inhibitor: -3

Results for CC(C)C(NC(=O)c1ccccc1NC(=O)c1ccco1)C(=O)O (stereo unspecified) ?
HePTP inhibitor: 9; FXIIa mix inh: -2; AP complement: 0; BAP1 block: inactive; FXIa mix inh: 12

What do the screens show for `Clc1ccc(Sc2oc(/C=N/n3cnnc3)cc2Br)cc1`?
HePTP inhibitor: 5; FXIIa mix inh: -18; AP complement: 15; BAP1 block: inactive; FXIa mix inh: -27

How did Brc1ccc(-c2noc(-c3ccc(-c4ccccc4)cc3)n2)cc1 do in these assays?
HePTP inhibitor: 0

Results for Cc1onc(-c2ccccc2Cl)c1C(=O)N1CCN(c2ccccc2F)CC1 ?
HePTP inhibitor: 104*

How did O=C(O)C1=CC(=C(c2ccc(O)c(C(=O)O)c2)c2ccc(O)c(C(=O)O)c2)C=CC1=O do in these assays?
BAP1 block: active

Results for O=C(CSc1nc2ccc(N3C(=O)c4ccccc4C3=O)cc2s1)Nc1cccc([N+](=O)[O-])c1 ?
HePTP inhibitor: 80*

How did CCCC(=O)Nc1nc2ccc(S(N)(=O)=O)cc2s1 do in these assays?
HePTP inhibitor: 9; FXIIa mix inh: 22*; AP complement: -3; BAP1 block: inactive; FXIa mix inh: 3

Results for O=C1c2cccc3cccc(c23)C(=O)N1CCOc1ccccc1 ?
HePTP inhibitor: -14

How did C#CCn1cc(/C=C2\C(=O)NC(=O)N(c3ccc(C)cc3)C2=O)c2ccccc21 do in these assays?
HePTP inhibitor: 85*

How did Cc1ccccc1C1=N/C(=C\c2ccc(Br)o2)C(=O)O1 do in these assays?
HePTP inhibitor: 60*

Results for O=C(/C=C/c1c[nH]c2ccccc12)c1ccc([N+](=O)[O-])cc1 ?
HePTP inhibitor: -1

What do the screens show for `CN(C)c1cc(NC(=O)CN2CCOCC2)c2ccccc2n1`?
HePTP inhibitor: 4; FXIIa mix inh: 7; AP complement: 9; BAP1 block: active; FXIa mix inh: -4

What do the screens show for `COc1cc(C(=O)N/C(=C/c2cccc([N+](=O)[O-])c2)C(=O)Nc2ccc(C)cc2)cc(OC)c1OC`?
HePTP inhibitor: -9

Results for COc1ccccc1NC(=O)c1cc(S(=O)(=O)N2CCOCC2)ccc1Cl ?
HePTP inhibitor: 5; FXIIa mix inh: 32*; AP complement: 1; BAP1 block: inactive; FXIa mix inh: 4

Results for COC1=Cc2c(ccc3ccc(=O)oc23)OC1(C)C ?
HePTP inhibitor: 9; FXIIa mix inh: 5; AP complement: 8; FXIa mix inh: 10

How did COc1ccc(N=C2NC(=O)/C(=C/c3ccc(I)o3)S2)cc1 do in these assays?
HePTP inhibitor: -7

What do the screens show for `COC(=O)C1=C(C)NC(=O)CC1c1cc2c(cc1Br)OCO2` (stereo unspecified)?
HePTP inhibitor: -4; FXIIa mix inh: 8; AP complement: 16; BAP1 block: inactive; FXIa mix inh: 3

Results for COc1nc2c(s1)C(=O)NCCC2 ?
HePTP inhibitor: 7; FXIIa mix inh: 20*; AP complement: 22; BAP1 block: inactive; FXIa mix inh: 7

How did Cc1cccn2c(=O)c(/C=C3\SC(=S)N(Cc4ccco4)C3=O)c(NCCCn3ccnc3)nc12 do in these assays?
HePTP inhibitor: 62*

How did COC(=O)c1c(N2C(=O)C=CC2=O)sc(C)c1C do in these assays?
HePTP inhibitor: -3

Results for Fc1ccc(/C=N/Nc2nnc(-c3ccccc3)c(-c3ccccc3)n2)cc1 ?
HePTP inhibitor: 9

What do the screens show for `CCC1(C)Cc2c(sc3nc(NC)n(C)c(=O)c23)CO1` (stereo unspecified)?
HePTP inhibitor: 3; FXIIa mix inh: 10; AP complement: 35*; BAP1 block: inactive; FXIa mix inh: 0

Results for O=C(O)CCCCCN1C(=O)C(=O)/C(=C(/O)c2ccc(Cl)cc2)C1c1ccc2c(c1)OCO2 (stereo unspecified) ?
HePTP inhibitor: -6

How did COC(=O)c1ccc(C(=O)Nc2ccc(N)cc2N)cc1 do in these assays?
HePTP inhibitor: 10; FXIIa mix inh: 5; AP complement: 1; BAP1 block: inactive; FXIa mix inh: 23*

Results for O=C(Cc1ccc(F)cc1)Nc1cccc2ccccc12 ?
HePTP inhibitor: 103*
